Reference: ChEMBL document CHEMBL2040768, “Synthesis, antimicrobial and cytotoxic activities of sulfone linked bis heterocycles” (Eur J Med Chem, 2012)
Active and inactive are the calls of the source. No cut-off for these calls is given here.

Columns and labels:
[1] = tested on: Bacillus subtilis; experiment: Antibacterial activity against Bacillus subtilis at 100 ug/ml after 24 hrs by agar well diffusion method; assay type: functional; details: for zone of inhibition at 100 µg/mL: read-out: DIZ
Method in brief: (§1)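 Agar well diffusion. Nutrient plates swabbed with 24 h broth culture of the bacterium; 6 mm wells bored and loaded with DMSO solutions of compound (wells at 50 and 100 per well). Chloramphenicol positive control, DMSO negative control. Plates held 37 °C, 24 h; inhibition zone diameter (mm) measured, mean of duplicates.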

[2] = tested on: Klebsiella pneumoniae; experiment: Antibacterial activity against Klebsiella pneumoniae at 50 ug/ml after 24 hrs by agar well diffusion method; assay type: functional; details: for zone of inhibition at 50 µg/mL: read-out: DIZ; method in brief: as §1
[3] = tested on: Aspergillus niger; experiment: Antifungal activity against Aspergillus niger at 100 ug/ml after 48 hrs by agar well diffusion method; assay type: functional; details: for zone of inhibition at 100 µg/mL: read-out: DIZ
Method in brief: (§2)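 Fungal agar well diffusion. Plates swabbed with fungal culture, 6 mm wells filled with DMSO solutions of compound (50 and 100 per well). Ketoconazole positive and DMSO negative controls. Plates incubated 28 °C for 48 h; zone of inhibition diameter (mm) read, average of duplicates.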

[4] = tested on: Staphylococcus aureus; experiment: Antibacterial activity against Staphylococcus aureus at 100 ug/ml after 24 hrs by agar well diffusion method; assay type: functional; details: for zone of inhibition at 100 µg/mL: read-out: DIZ; method in brief: as §1
[5] = tested on: Aspergillus niger; experiment: Antifungal activity against Aspergillus niger at 50 ug/ml after 48 hrs by agar well diffusion method; assay type: functional; details: for zone of inhibition at 50 µg/mL: read-out: DIZ; method in brief: as §2
[6] = tested on: Penicillium chrysogenum; experiment: Antifungal activity against Penicillium chrysogenum at 100 ug/ml after 48 hrs by agar well diffusion method; assay type: functional; details: for zone of inhibition at 100 µg/mL: read-out: DIZ; method in brief: as §2
[7] = tested on: Staphylococcus aureus; experiment: Antibacterial activity against Staphylococcus aureus at 50 ug/ml after 24 hrs by agar well diffusion method; assay type: functional; details: for zone of inhibition at 50 µg/mL: read-out: DIZ; method in brief: as §1
[8] = tested on: Klebsiella pneumoniae; experiment: Antibacterial activity against Klebsiella pneumoniae at 100 ug/ml after 24 hrs by agar well diffusion method; assay type: functional; details: for zone of inhibition at 100 µg/mL: read-out: DIZ; method in brief: as §1
[9] = tested on: Penicillium chrysogenum; experiment: Antifungal activity against Penicillium chrysogenum at 50 ug/ml after 48 hrs by agar well diffusion method; assay type: functional; details: for zone of inhibition at 50 µg/mL: read-out: DIZ; method in brief: as §2
[10] = tested on: A549; experiment: Cytotoxicity against human A549 cells up to 0.2 mM after 72 hrs by MTT assay
[11] = tested on: Bacillus subtilis; experiment: Antibacterial activity against Bacillus subtilis at 50 ug/ml after 24 hrs by agar well diffusion method; assay type: functional; details: for zone of inhibition at 50 µg/mL: read-out: DIZ; method in brief: as §1
[12] = tested on: Pseudomonas aeruginosa; experiment: Antibacterial activity against Pseudomonas aeruginosa at 50 ug/ml after 24 hrs by agar well diffusion method; assay type: functional; details: for zone of inhibition at 50 µg/mL: read-out: DIZ; method in brief: as §1
[13] = tested on: Pseudomonas aeruginosa; experiment: Antibacterial activity against Pseudomonas aeruginosa at 100 ug/ml after 24 hrs by agar well diffusion method; assay type: functional; details: for zone of inhibition at 100 µg/mL: read-out: DIZ; method in brief: as §1

Row | Structure (SMILES) | zone of inhibition at 100 µg/mL [1] [mm] | zone of inhibition at 50 µg/mL [2] [mm] | zone of inhibition at 100 µg/mL [3] [mm] | zone of inhibition at 100 µg/mL [4] [mm] | zone of inhibition at 50 µg/mL [5] [mm] | zone of inhibition at 100 µg/mL [6] [mm] | zone of inhibition at 50 µg/mL [7] [mm] | zone of inhibition at 100 µg/mL [8] [mm] | zone of inhibition at 50 µg/mL [9] [mm] | Activity [10] | zone of inhibition at 50 µg/mL [11] [mm] | zone of inhibition at 50 µg/mL [12] [mm] | zone of inhibition at 100 µg/mL [13] [mm] | also measured
1 | O=S(=O)(Cc1nnc(CS(=O)(=O)c2c[nH]cc2S(=O)(=O)c2ccc(Cl)cc2)s1)Nc1ccc(Cl)cc1 | 29 | 29 | 31 | 27 | 29 | 33 | 26 | 30 | 30 | inactive | 27 | 23 | 25 | –
2 | O=S(=O)(/C=C/S(=O)(=O)c1ccccc1)Cc1nnc(CS(=O)(=O)Nc2ccccc2)s1 | 24 | 24 | 22 | 21 | 19 | 24 | 19 | 26 | 21 | inactive | 22 | 16 | 17 | –
3 | Cc1ccc(NS(=O)(=O)Cc2nnc(CS(=O)(=O)c3c[nH]cc3S(=O)(=O)c3ccc(C)cc3)s2)cc1 | 19 | 19 | 17 | 16 | 14 | 19 | 14 | 21 | 16 | inactive | 17 | 13 | 14 | –
4 | Cc1ccc(NS(=O)(=O)Cc2nnc(CS(=O)(=O)/C=C/S(=O)(=O)c3ccc(C)cc3)o2)cc1 | – | – | – | – | – | – | – | – | – | inactive | – | – | – | diameter of the inhibition zone (DIZ) [1]: inactive; diameter of the inhibition zone (DIZ) [2]: inactive; diameter of the inhibition zone (DIZ) [3]: inactive; diameter of the inhibition zone (DIZ) [4]: inactive; diameter of the inhibition zone (DIZ) [5]: inactive; diameter of the inhibition zone (DIZ) [6]: inactive; diameter of the inhibition zone (DIZ) [7]: inactive; diameter of the inhibition zone (DIZ) [8]: inactive; diameter of the inhibition zone (DIZ) [9]: inactive; diameter of the inhibition zone (DIZ) [11]: inactive; diameter of the inhibition zone (DIZ) [12]: inactive; diameter of the inhibition zone (DIZ) [13]: inactive
5 | O=S(=O)(/C=C/S(=O)(=O)c1ccc(Cl)cc1)Cc1nnc(CS(=O)(=O)Nc2ccc(Cl)cc2)s1 | 29 | 33 | 33 | 32 | 31 | 35 | 29 | 35 | 32 | inactive | 27 | 25 | 27 | –
6 | O=S(=O)(Cc1nnc(CS(=O)(=O)C2CNN=C2S(=O)(=O)c2ccccc2)s1)Nc1ccccc1 (centres undefined) | 16 | – | – | 14 | – | – | 12 | – | – | inactive | 14 | – | – | diameter of the inhibition zone (DIZ) [2]: inactive; diameter of the inhibition zone (DIZ) [3]: inactive; diameter of the inhibition zone (DIZ) [5]: inactive; diameter of the inhibition zone (DIZ) [6]: inactive; diameter of the inhibition zone (DIZ) [8]: inactive; diameter of the inhibition zone (DIZ) [9]: inactive; diameter of the inhibition zone (DIZ) [12]: inactive; diameter of the inhibition zone (DIZ) [13]: inactive
7 | Cc1ccc(NS(=O)(=O)Cc2nnc(CS(=O)(=O)c3c[nH]nc3S(=O)(=O)c3ccc(C)cc3)n2N)cc1 | 20 | 20 | 19 | 17 | 16 | 18 | 16 | 22 | 14 | inactive | 18 | 12 | 14 | –
8 | O=S(=O)(Cc1nnc(CS(=O)(=O)c2c[nH]nc2S(=O)(=O)c2ccccc2)o1)Nc1ccccc1 | 15 | 15 | 13 | 12 | 10 | 15 | 10 | 17 | 12 | inactive | 13 | 10 | 12 | –
